Assay results reported in ChEMBL document CHEMBL1134263, “Syntheses and evaluation of quinoline derivatives as novel retinoic acid receptor alpha antagonists” (Bioorg Med Chem Lett, 2001).

Columns and labels:
[1] = target: T1, Retinoic acid receptor gamma (Homo sapiens) (UniProt P13631); experiment: In vitro binding affinity towards Retinoic acid receptor gamma evaluated relative to that of All-trans retinoic acids(Mean of ATRA IC50 = 0.42 nM)
T1 sequence (whole entry): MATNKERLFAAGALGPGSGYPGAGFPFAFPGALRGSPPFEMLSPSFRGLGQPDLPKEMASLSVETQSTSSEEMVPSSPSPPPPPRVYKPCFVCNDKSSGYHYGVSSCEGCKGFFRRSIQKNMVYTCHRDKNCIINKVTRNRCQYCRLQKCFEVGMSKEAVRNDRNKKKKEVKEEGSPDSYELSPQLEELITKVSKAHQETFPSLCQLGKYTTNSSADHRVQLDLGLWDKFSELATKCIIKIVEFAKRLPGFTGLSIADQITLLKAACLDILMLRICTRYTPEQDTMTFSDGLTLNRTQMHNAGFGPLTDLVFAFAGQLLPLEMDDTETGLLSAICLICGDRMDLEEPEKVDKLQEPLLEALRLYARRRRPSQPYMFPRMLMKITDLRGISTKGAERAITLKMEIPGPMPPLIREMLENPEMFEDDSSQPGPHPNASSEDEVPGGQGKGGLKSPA

[2] = target: T2, Retinoic acid receptor beta (Homo sapiens, UniProt P10826); experiment: Antagonistic activity was evaluated in terms of inhibition of Retinoic acid receptor beta transactivation by ATRA (50 nM); Not detectable; format: functional
T2 sequence (P10826 whole entry): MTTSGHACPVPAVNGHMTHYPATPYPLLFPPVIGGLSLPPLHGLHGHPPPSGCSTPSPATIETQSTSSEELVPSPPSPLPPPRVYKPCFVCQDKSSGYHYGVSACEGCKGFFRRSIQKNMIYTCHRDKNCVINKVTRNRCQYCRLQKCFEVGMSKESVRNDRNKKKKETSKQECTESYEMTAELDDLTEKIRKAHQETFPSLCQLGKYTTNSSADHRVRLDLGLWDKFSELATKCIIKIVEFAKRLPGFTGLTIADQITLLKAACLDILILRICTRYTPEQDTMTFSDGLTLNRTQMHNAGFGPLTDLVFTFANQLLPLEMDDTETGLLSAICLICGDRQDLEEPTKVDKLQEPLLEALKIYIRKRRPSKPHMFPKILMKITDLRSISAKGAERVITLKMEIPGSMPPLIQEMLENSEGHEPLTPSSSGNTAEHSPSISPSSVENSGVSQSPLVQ

HL-60 [3] = experiment: Antagonistic activity was evaluated in terms of inhibition of HL-60 cell differentiation activity by ATRA (10 nM); format: functional, cell-based; conditions: Homo sapiens
Summary of the method: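 HL-60 cells were induced to differentiate with ATRA (10 nM). Antagonism was scored as inhibition of that differentiation, read out as CD11b expression.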

[4] = target: T3, Retinoic acid receptor alpha (Homo sapiens) (UniProt P10276); experiment: Retinoid activity at Retinoic acid receptor alpha was evaluated relative to that of All-trans retinoic acids(Mean of ATRA EC50 = 1.06 nM); Not detectable
T3 sequence (whole entry): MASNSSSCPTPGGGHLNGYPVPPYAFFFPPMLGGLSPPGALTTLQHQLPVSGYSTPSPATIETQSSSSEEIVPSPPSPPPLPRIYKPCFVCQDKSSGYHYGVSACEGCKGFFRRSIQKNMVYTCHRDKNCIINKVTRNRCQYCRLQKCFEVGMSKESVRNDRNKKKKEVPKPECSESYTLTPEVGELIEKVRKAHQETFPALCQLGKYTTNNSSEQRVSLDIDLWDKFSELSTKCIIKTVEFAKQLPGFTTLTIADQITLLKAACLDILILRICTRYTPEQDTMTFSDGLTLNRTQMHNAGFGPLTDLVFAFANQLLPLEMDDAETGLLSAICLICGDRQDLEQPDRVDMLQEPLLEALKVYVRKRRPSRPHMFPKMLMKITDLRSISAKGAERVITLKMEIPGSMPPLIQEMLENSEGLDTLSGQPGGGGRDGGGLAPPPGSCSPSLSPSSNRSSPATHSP
Summary of the method: (§1)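 Gene transcription was induced in a co-transfection transactivation assay at each RAR subtype. Full dose-response curves started from 0.1 nM. EC30 is the concentration giving 30% of the maximal observed response. The reported value is the mean of EC30/ATRA EC30. Activity was taken as not detectable when EC30 > 3000 nM.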

[5] = target: T4, Retinoic acid receptor beta (Homo sapiens) (UniProt P10826); experiment: In vitro binding affinity towards Retinoic acid receptor beta evaluated relative to that of All-trans retinoic acids(Mean of ATRA IC50 = 0.52 nM)
T4 sequence (whole entry): T2 sequence (P10826 whole entry)

[6] = target: T5, Retinoic acid receptor alpha (Homo sapiens, UniProt P10276); experiment: Antagonistic activity was evaluated in terms of inhibition of Retinoic acid receptor alpha transactivation by ATRA (50 nM); format: functional
T5 sequence (P10276 whole entry): T3 sequence (whole entry)

[7] = target: T3, Retinoic acid receptor alpha (Homo sapiens); experiment: In vitro binding affinity towards Retinoic acid receptor alpha evaluated relative to that of All-trans retinoic acids(Mean of ATRA IC50 = 0.66 nM)
[8] = target: T6, Retinoic acid receptor gamma (Homo sapiens, UniProt P13631); experiment: Antagonistic activity was evaluated in terms of inhibition of Retinoic acid receptor gamma transactivation by ATRA (50 nM); Not detectable; format: functional
T6 sequence (P13631 whole entry): T1 sequence (whole entry)

HL-60 [9] = experiment: Agonistic activity was evaluated by HL-60 cell differentiation activity; Not detectable; format: functional, Homo sapiens
Summary of the method: (§2)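 HL-60 cell differentiation was read out as CD11b expression, used as the differentiation marker.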

[10] = target: T1, Retinoic acid receptor gamma (Homo sapiens); experiment: Retinoid activity at Retinoic acid receptor gamma was evaluated relative to that of All-trans retinoic acids(Mean of ATRA EC50 = 0.26 nM); summary of the method: as §1
[11] = target: T4, Retinoic acid receptor beta (Homo sapiens); experiment: Retinoid activity at Retinoic acid receptor beta was evaluated relative to that of All-trans retinoic acids(Mean of ATRA EC50 = 1.02 nM); summary of the method: as §1
[12] = target: T3, Retinoic acid receptor alpha (Homo sapiens); experiment: Retinoid activity at Retinoic acid receptor alpha was evaluated relative to that of All-trans retinoic acids(Mean of ATRA EC50 = 1.06 nM); summary of the method: as §1
HL-60 [13] = experiment: Agonistic activity was evaluated by HL-60 cell differentiation activity; format: functional, Homo sapiens; summary of the method: as §2
[14] = target: T1, Retinoic acid receptor gamma (Homo sapiens); experiment: In vitro binding affinity towards Retinoic acid receptor gamma evaluated relative to that of All-trans retinoic acids(Mean of ATRA IC50 = 0.42 nM); Not detectable

Structure (SMILES)	Relative IC50 [1]	IC50 [2] [nM]	IC50 (HL-60 [3]) [nM]	Relative EC30 [4]	Relative IC50 [5]	IC50 [6] [nM]	Relative IC50 [7]	IC50 [8] [nM]	ED30 (HL-60 [9]) [nM]	Relative EC30 [10]	Relative EC30 [11]	Relative EC30 [12]	ED30 (HL-60 [13]) [nM]	Relative IC50 [14]
CC(C)c1cccc2c(-c3ccccc3)cc(-c3ccc(-c4ccc(C(=O)O)cc4)[nH]3)nc12	432	> 3000	6.4	> 3000	535	31.2	1.8	> 3000	>10000	> 3000	–	–	–	–
CCc1cc(-c2ccc(-c3ccc(C(=O)O)cc3)[nH]2)nc2c(C(C)C)cccc12	22	–	17	–	32	–	0.7	–	>10000	180	22	2.5	–	–
CC(C)c1cccc2ccc(-c3ccc(-c4ccc(C(=O)O)cc4)[nH]3)nc12	–	–	–	–	579	–	5.7	–	–	5770	97	3	2500	> 1000
Cc1cc(-c2ccc(-c3ccc(C(=O)O)cc3)[nH]2)nc2c(C(C)C)cccc12	141	–	–	–	71	–	1.7	–	–	903	16	2.8	100	–
CC(C)c1cccc2c(Cl)cc(-c3ccc(-c4ccc(C(=O)O)cc4)[nH]3)nc12	251	–	–	–	79	–	1.3	–	–	1160	17	1.9	100	–
COc1cc(-c2ccc(-c3ccc(C(=O)O)cc3)[nH]2)nc2c(C(C)C)cccc12	834	–	1.6	> 3000	475	–	0.8	–	>10000	4460	38	–	–	–
